Experimental data taken from ChEMBL document CHEMBL1150802, “Ampicillin-resistant non-beta-lactamase-producing Haemophilus influenzae in Spain: recent emergence of clonal isolates with increased resistance to cefotaxime and cefixime” (2007).
In brackets after ≈: the same amount, converted by molar mass.

What was measured:
Assay type in all cases: functional
[1] = test system: Haemophilus influenzae; test: Antibacterial activity against beta-lactamase nonproducing ampicillin resistant Haemophilus influenzae group IIc isolates with acrR mutation by broth microdilution method
[2] = test system: Haemophilus influenzae; test: Antibacterial activity against Haemophilus influenzae group IIb isolates with ftsI gene mutation by broth microdilution method
Outline: (§1)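 Clinical isolates were tested by broth microdilution in Haemophilus test medium following CLSI guidelines, with H. influenzae ATCC 49247 as the QC strain. β-Lactamase was detected by chromogenic nitrocefin test. ftsI was PCR-amplified and sequenced across nt 936–1640 (aa 327–540). Classes: BLNAS (no mechanism), BLNAR (ftsI substitutions), BLPAR (β-lactamase only), BLPACR (both). Agents tested were amoxicillin, amoxicillin-clavulanate (2:1), cefaclor, cefuroxime, cefotaxime and cefixime.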

[3] = test system: Haemophilus influenzae; test: Antibacterial activity against beta-lactamase positive ampicillin resistant Haemophilus influenzae isolate assessed as percent resistant isolates by broth microdilution method; outline: as §1
[4] = test system: Haemophilus influenzae; test: Antibacterial activity against Haemophilus influenzae group I isolates with ftsI gene mutation by broth microdilution method; outline: as §1
[5] = test system: Haemophilus influenzae; test: Antibacterial activity against Haemophilus influenzae group IIc isolates with ftsI gene mutation by broth microdilution method; outline: as §1
[6] = test system: Haemophilus influenzae; test: Antibacterial activity against beta-lactamase nonproducing ampicillin resistant Haemophilus influenzae group IIc isolates with acrR TTA>TGA mutation at 521 position by broth microdilution method
[7] = test system: Haemophilus influenzae; test: Antibacterial activity against beta-lactamase producing amoxicillin-clavulanic acid-resistant Haemophilus influenzae isolate assessed as percent susceptible isolates by broth microdilution method
Outline: (§2)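 Broth microdilution in Haemophilus test medium per CLSI guidelines on clinical isolates, with H. influenzae ATCC 49247 as quality-control strain; β-lactamase production detected by nitrocefin chromogenic cephalosporin test; isolates classed by β-lactamase status and ftsI (PBP 3) sequencing of amino acids 327 to 540. Agents tested: amoxicillin, amoxicillin-clavulanic acid (2:1), cefaclor, cefuroxime, cefotaxime, cefixime.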

[8] = test system: Haemophilus influenzae; test: Antibacterial activity against Haemophilus influenzae group III-like isolates with ftsI gene mutation by broth microdilution method; outline: as §1
[9] = test system: Haemophilus influenzae; test: Antibacterial activity against beta-lactamase nonproducing ampicillin resistant Haemophilus influenzae group IIb isolates with acrR aminoacid substitution mutation by broth microdilution method
[10] = test system: Haemophilus influenzae; test: (§3) Antibacterial activity against beta-lactamase nonproducing ampicillin resistant Haemophilus influenzae group IIa isolates with acrR aminoacid substitution mutation by broth microdilution method
[11] = test system: Haemophilus influenzae; test: Antibacterial activity against beta-lactamase nonproducing ampicillin susceptible Haemophilus influenzae isolate by broth microdilution method; outline: as §1
[12] = test system: Haemophilus influenzae; test: Antibacterial activity against beta-lactamase nonproducing ampicillin susceptible Haemophilus influenzae isolate assessed as percent susceptible isolates by broth microdilution method; outline: as §2
[13] = test system: Haemophilus influenzae; test: Antibacterial activity against beta-lactamase nonproducing ampicillin resistant Haemophilus influenzae group IIc isolates with acrR base A insertion behind nucleotide 361 by broth microdilution method
[14] = test system: Haemophilus influenzae; test: Antibacterial activity against beta-lactamase nonproducing ampicillin resistant Haemophilus influenzae isolate assessed as percent susceptible isolates by broth microdilution method; outline: as §1
[15] = test system: Haemophilus influenzae; test: Antibacterial activity against beta-lactamase nonproducing ampicillin resistant Haemophilus influenzae group IIc isolates with acrR base C insertion behind nucleotide 496 by broth microdilution method
[16] = test system: Haemophilus influenzae; test: Antibacterial activity against Haemophilus influenzae group IIa isolates with ftsI gene mutation by broth microdilution method; outline: as §1
[17] = test system: Haemophilus influenzae; test: as §3; remark: listed apart in the source
[18] = test system: Haemophilus influenzae; test: Antibacterial activity against beta-lactamase positive ampicillin resistant Haemophilus influenzae isolate by broth microdilution method; outline: as §1
[19] = test system: Haemophilus influenzae; test: Antibacterial activity against beta-lactamase nonproducing ampicillin resistant Haemophilus influenzae group IIc isolates with acrR TTA>TGA mutation at 425 position by broth microdilution method
[20] = test system: Haemophilus influenzae; test: Antibacterial activity against beta-lactamase nonproducing ampicillin resistant Haemophilus influenzae group IIc isolates with acrR aminoacid substitution mutation by broth microdilution method
[21] = test system: Haemophilus influenzae; test: Antibacterial activity against beta-lactamase producing amoxicillin-clavulanic acid-resistant Haemophilus influenzae isolate by broth microdilution method; outline: as §1
[22] = test system: Haemophilus influenzae; test: Antibacterial activity against beta-lactamase nonproducing ampicillin susceptible Haemophilus influenzae isolate assessed as percent resistant isolates by broth microdilution method; outline: as §1
[23] = test system: Haemophilus influenzae; test: Antibacterial activity against beta-lactamase nonproducing ampicillin resistant Haemophilus influenzae isolate assessed as percent resistant isolates by broth microdilution method; outline: as §1
[24] = test system: Haemophilus influenzae; test: Antibacterial activity against beta-lactamase nonproducing ampicillin resistant Haemophilus influenzae group IIb isolates with acrR mutation by broth microdilution method
[25] = test system: Haemophilus influenzae; test: Antibacterial activity against beta-lactamase nonproducing ampicillin resistant Haemophilus influenzae group I isolates with acrR ATT deletion behind nucleotide 170 by broth microdilution method
[26] = test system: Haemophilus influenzae; test: Antibacterial activity against beta-lactamase nonproducing ampicillin resistant Haemophilus influenzae group IId isolates with acrR mutation by broth microdilution method
[27] = test system: Haemophilus influenzae; test: Antibacterial activity against beta-lactamase nonproducing ampicillin resistant Haemophilus influenzae isolate by broth microdilution method; outline: as §1
[28] = test system: Haemophilus influenzae; test: Antibacterial activity against Haemophilus influenzae group IId isolates with ftsI gene mutation by broth microdilution method; outline: as §1
[29] = test system: Haemophilus influenzae; test: Antibacterial activity against beta-lactamase nonproducing ampicillin resistant Haemophilus influenzae group IIc isolates with acrR baseC insertion mutation by broth microdilution method
[30] = test system: Haemophilus influenzae; test: Antibacterial activity against beta-lactamase producing amoxicillin-clavulanic acid-resistant Haemophilus influenzae isolate assessed as percent resistant isolates by broth microdilution method; outline: as §1
[31] = test system: Haemophilus influenzae; test: Antibacterial activity against beta-lactamase positive ampicillin resistant Haemophilus influenzae isolate assessed as percent susceptible isolates by broth microdilution method; outline: as §1

## CC1(C)S[C@@H]2[C@H](NC(=O)[C@H](N)c3ccccc3)C(=O)N2[C@H]1C(=O)O [AMPICILLIN]
[1]
  MIC: 1 µg/mL (≈ 2.86 µM)
[2]
  MIC50: 1 µg/mL (≈ 2.86 µM)
  MIC90: 2 µg/mL (≈ 5.72 µM)
[3]
  Activity: 100%
[4]
  MIC: 0.5 µg/mL (≈ 1.43 µM)
  MIC50: 0.5 µg/mL (≈ 1.43 µM)
  MIC90: 2 µg/mL (≈ 5.72 µM)
[5]
  MIC50: 2 µg/mL (≈ 5.72 µM)
  MIC90: 2 µg/mL (≈ 5.72 µM)
[6]
  MIC: 2 µg/mL (≈ 5.72 µM)
[7]
  Activity: 0%
[8]
  MIC50: 1 µg/mL (≈ 2.86 µM)
  MIC90: 2 µg/mL (≈ 5.72 µM)
[9]
  MIC: 2 µg/mL (≈ 5.72 µM)
[10]
  MIC: 4 µg/mL (≈ 11.4 µM)
[11]
  MIC: ≤ 0.25 µg/mL
  MIC50: ≤ 0.25 µg/mL
  MIC90: 0.5 µg/mL (≈ 1.43 µM)
[12]
  Activity: 98.4%
[13]
  MIC: 1 µg/mL (≈ 2.86 µM)
[14]
  Activity: 49.2%
[15]
  MIC: 0.5 µg/mL (≈ 1.43 µM)
[16]
  MIC50: 2 µg/mL (≈ 5.72 µM)
  MIC90: 4 µg/mL (≈ 11.4 µM)
[17]
  MIC: 1 µg/mL (≈ 2.86 µM)
[18]
  MIC50: 8 µg/mL (≈ 22.9 µM)
[19]
  MIC: 0.5 µg/mL (≈ 1.43 µM)
[20]
  MIC: 2 µg/mL (≈ 5.72 µM)
[21]
  MIC50: ≥ 32 µg/mL
  MIC90: ≥ 32 µg/mL
[22]
  Activity: 1.6%
[23]
  Activity: 50.8%
[24]
  MIC: 1 µg/mL (≈ 2.86 µM)
[25]
  MIC: 2 µg/mL (≈ 5.72 µM)
[26]
  MIC: 1 µg/mL (≈ 2.86 µM)
[27]
  MIC50: 1 µg/mL (≈ 2.86 µM)
  MIC90: 2 µg/mL (≈ 5.72 µM)
[28]
  MIC: 0.5 µg/mL (≈ 1.43 µM)
  MIC50: 0.5 µg/mL (≈ 1.43 µM)
  MIC90: 2 µg/mL (≈ 5.72 µM)
[29]
  MIC: 2 µg/mL (≈ 5.72 µM)
[30]
  Activity: 100%

## N[C@@H](C(=O)N[C@@H]1C(=O)N2C(C(=O)O)=C(Cl)CS[C@H]12)c1ccccc1 [CEFACLOR ANHYDROUS]
[2]
  MIC50: 4 µg/mL (≈ 10.9 µM)
[3]
  Activity: 8.9%
[4]
  MIC: 2 µg/mL (≈ 5.44 µM)
  MIC50: 2 µg/mL (≈ 5.44 µM)
  MIC90: 8 µg/mL (≈ 21.8 µM)
[5]
  MIC50: 8 µg/mL (≈ 21.8 µM)
[7]
  Activity: 75.7%
[8]
  MIC50: 4 µg/mL (≈ 10.9 µM)
[11]
  MIC50: 2 µg/mL (≈ 5.44 µM)
  MIC90: 4 µg/mL (≈ 10.9 µM)
[12]
  Activity: 100%
[14]
  Activity: 87.9%
[16]
  MIC50: 8 µg/mL (≈ 21.8 µM)
[18]
  MIC50: 4 µg/mL (≈ 10.9 µM)
  MIC90: 8 µg/mL (≈ 21.8 µM)
[21]
  MIC50: 4 µg/mL
  MIC90: ≥ 16 µg/mL
[22]
  Activity: 0%
[23]
  Activity: 12.1%
[31]
  Activity: 91.1%
[27]
  MIC50: 4 µg/mL (≈ 10.9 µM)
[28]
  MIC50: 2 µg/mL (≈ 5.44 µM)
  MIC90: 8 µg/mL (≈ 21.8 µM)
[30]
  Activity: 24.3%
